Screening data from PubChem.
Hits are enriched below; roughly 3.5% of the tested compounds scored in any of these assays.
FXIIa inh – human FXIIa protease inhibitors, primary screen, biochemical, 1536-well; 220,000 compounds, 0.3% hits; Coagulation factor XII (Homo sapiens), P00748; inhibition, % at 5 µM; purified FXIIa, Boc-QGR-AMC fluorogenic substrate, 2 h; in the data active = inhibition above about 40%;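 also: 0% = enzyme with no compound and 100% = blank without enzyme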
Target sequence (P00748 20-372 limits assumed): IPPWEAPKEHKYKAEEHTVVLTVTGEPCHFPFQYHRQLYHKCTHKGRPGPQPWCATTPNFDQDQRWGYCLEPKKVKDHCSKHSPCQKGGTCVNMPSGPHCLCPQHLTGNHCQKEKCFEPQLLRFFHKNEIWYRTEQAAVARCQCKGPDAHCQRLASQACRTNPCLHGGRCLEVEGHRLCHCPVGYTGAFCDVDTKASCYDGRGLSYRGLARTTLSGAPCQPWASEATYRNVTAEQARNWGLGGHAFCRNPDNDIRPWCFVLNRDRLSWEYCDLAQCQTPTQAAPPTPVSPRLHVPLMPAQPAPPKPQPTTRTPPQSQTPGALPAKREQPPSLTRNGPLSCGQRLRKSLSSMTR
Target sequence (P00748 373-615 limits assumed): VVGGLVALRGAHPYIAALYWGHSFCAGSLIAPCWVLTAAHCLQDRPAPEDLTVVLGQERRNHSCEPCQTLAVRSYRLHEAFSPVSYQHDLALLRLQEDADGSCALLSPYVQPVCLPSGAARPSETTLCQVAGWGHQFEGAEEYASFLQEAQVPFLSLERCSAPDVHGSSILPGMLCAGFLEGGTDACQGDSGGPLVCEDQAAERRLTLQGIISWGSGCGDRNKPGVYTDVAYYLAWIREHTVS
AHR activator – AHR activators, primary screen, cell-based, luminescence, luciferase reporter, human. activation, % at 5 µM. AHR-responsive luciferase reporter cells. 320,000 compounds, 2.5% hits. Aryl hydrocarbon receptor (Homo sapiens), P35869; in the data active = activation above about 47%;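 also: 0% = vehicle wells and 100% = reference agonist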
STAT3 act – IL-6 driven STAT3 reporter potentiators, primary screen, U3A cells, luciferase, luminescence, MLSCN library. activation (% of control), % at 5.6 µM. AID 871, 2007. IL-6 STAT3-luciferase reporter; 100% = signal with IL-6 EC80 alone. 190,000 compounds, 0.91% hits;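 active = activation above the screen-wide mean of compound activation plus 3 SD, cut at about 130% in these data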;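 also: 0% = background luminescence of wells with medium and substrate only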
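System – human U3A cells carrying STAT3-luciferase construct · Probe or stimulus – Interleukin-6, 33 ng/mL · Schedule – compound 1 h, then IL-6 6 h at 37 °C · Signal – luminescence from STAT3-driven luciferase reporter · Evaluation – percent of IL-6-only median luminescence · Benchmarks – IL-6-only high control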
KLK5 inh – human KLK5 protease inhibitors, primary screen, biochemical, 1536-well; Kallikrein-5 (Homo sapiens), Q9Y337; recombinant hK5, fluorogenic AMC substrate cleavage; 210,000 compounds, 0.59% hits; inhibition, % at 5 µM; AID 873, 2007;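 active = inhibition of 40% or more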;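 also: 0% = enzyme controls without compound and 100% = no-enzyme blanks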
thrombin 1536 – human alpha-thrombin inhibitors, primary screen, counter-screen for coagulation protease inhibitor project, biochemical, 1536-well, fluorogenic AMC substrate | Prothrombin (Homo sapiens), P00734 | AID 1046, 2008 | 220,000 compounds, 0.26% hits | Boc-VPR-AMC fluorogenic substrate cleavage | inhibition, % at 5 µM;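 active = inhibition at or above 40%; inactive = inhibition below 40%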;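 also: 0% = enzyme with no compound and 100% = wells without enzyme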
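signal = AMC fluorescence, 355/460 nm | material = human alpha-thrombin enzyme | control set = enzyme without compound as high, wells lacking enzyme as low | times = reaction at room temperature | read-out basis = percent inhibition scaled between no-compound controls and no-enzyme blanks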
FXIa inh 1536 – human FXIa protease inhibitors, primary screen, biochemical, 1536-well. Coagulation factor XI (Homo sapiens), P03951. purified FXIa, Boc-Glu-Ala-Arg-AMC fluorogenic substrate. inhibition, % at 5 µM. 220,000 compounds, 0.14% hits. AID 798, 2007;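 active = inhibition of at least 40%; inactive = inhibition below 40%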;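 also: fluorescence of freed AMC excited at 355 nm; 0% = enzyme without compound and 100% = no enzyme blank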
AHR act confirm – AHR activators, confirmation, cell-based, luminescence, luciferase reporter, human | shares compounds with AHR activator | human cells, AHR-responsive luciferase reporter | activation, % at 9 µM | 2,300 compounds, 87% hits | AID 2845, 2010; in the data active = activation above about 49%;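 also: HepG2 hepatoma cells carrying a DRE-driven firefly luciferase reporter; 0% = vehicle wells and 100% = reference agonist wells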
PXR act counter – human PXR activators, counter-screen for AHR activator project, cell-based, luciferase luminescence | shares compounds with AHR activator | cell-based PXR reporter | activation, % at 11.6 µM | 2,300 compounds, 88% hits | AID 434939, 2010; in the data active = activation above about 11%;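 also: human hepatoma DPX-2 cells expressing full-length human PXR; 0% = DMSO and 100% = reference agonist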
An asterisk follows results filed as active; . = not tested or not shown.

SMILES	FXIIa inh	AHR activator	STAT3 act	KLK5 inh	thrombin 1536	FXIa inh 1536	AHR act confirm	PXR act counter
CC1C(=O)N2CCCc3cc(NC(=O)C4CC4)cc1c32 (stereo unspecified)	.	12	.	.	.	.	.	.
S=c1nc(Cc2ccccc2)[nH]c2ccccc12	.	3	.	.	.	.	.	.
CCCc1nc(SCC(=O)N2CCCCCC2)c2c(=O)n(C)c(=O)n(C)c2n1	.	2	.	.	.	.	.	.
Cc1c(C(=O)N2CCCCC2)oc2ccccc12	.	5	.	.	.	.	.	.
O=C(c1cc2c(s1)CCCC2)N1CCN(CCO)CC1	.	1	.	.	.	.	.	.
Cc1cccc2cc(C#N)c(NCCCn3ccnc3)nc12	11	92*	89	-1	-2	2	67*	33*
CCc1cc2cc(OC)ccc2nc1SCC(=O)NNC(=O)c1ccco1	6	82*	107	.	-2	1	16	14*
Clc1ccc2nc3c4ccccc4cnn3c2c1	-3	105*	120	-19	2	3	90*	4
Cc1cnc(NC(=O)Cc2c[nH]c3ccccc23)s1	-6	36	109	7	-5	-6	.	.
O=[N+]([O-])c1ccc(/C=N/Nc2nc(N3CCCCC3)nc(N3CCCCC3)n2)cc1	13	2	109	5	-1	2	.	.
O=C(Nc1nncs1)c1cc(S(=O)(=O)N2CCCCC2)ccc1Cl	.	-3	.	.	.	.	.	.
Cn1c(-c2ccc(Br)o2)nc2cc(Br)ccc21	8	116*	109	3	-3	1	125*	20*
COC(=O)c1c(-c2ccccc2OC)sc2cc3c(cc12)OCO3	.	108*	.	.	.	.	92*	226*
Cc1ccc(NC2=C(NC(=O)c3ccccc3)C(=O)c3ccccc3C2=O)cc1Cl	1	104*	110	-2	-8	-7	106*	93*
Cc1ccc(C)c(S(=O)(=O)N2CCCC2CNC(=O)C(=O)NC2CC2)c1 (stereo unspecified)	.	7	.	.	.	.	.	.
CCN(CC)S(=O)(=O)c1cc(C(=O)N=c2sccn2C)ccc1OC	.	100*	.	.	.	.	87*	125*
Nc1c(C(=O)c2ccc(Cl)cc2)oc2ccccc12	2	113*	114	-1	-3	0	169*	16*
C#CCn1cc(/C=N/NC(=O)c2cc3ccccc3o2)c2ccccc21	2	112*	101	-30	-7	-2	87*	.
Cc1ccc(CNC(=O)c2cc(Cl)cc(Cl)c2)n1C	.	12	.	.	.	.	.	.
CCCC(=O)Nc1nn(C)c2nc3cc(C)ccc3cc12	.	85*	.	.	.	.	53*	.
C=CCn1c(O)c(N=NC(=O)CNC(=O)c2ccncc2)c2ccccc21	.	99*	.	.	.	.	70*	43*
Cc1ccc(NC(CC(=O)c2ccccc2)c2ccc(F)cc2)cc1 (stereo unspecified)	9	1	93	0	0	-1	.	.
COc1cc(/C=N/NC(=O)c2cccnc2)cc2c1OCO2	.	88*	.	.	.	.	78*	.
COc1ccc(CCN2Cc3c(N)cccc3C2=O)cc1OC	.	83*	.	.	.	.	1	12*
